Legend:
[1] = (§1) Cytotoxicity against human rhabdomyosarcoma (RD) cells; type: functional
Enterovirus A71 = assay: Inhibition concentration against EV-71; type: functional, organism-based; settings: Enterovirus A
[2] = as §1; type: functional; remark: listed apart in the source
How it was run: (§2)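 Test compound at various concentrations added to D551 (human normal skin fibroblast), WI38 (human normal lung fibroblast) or RD cells; incubated 96 h at 37 °C; cells harvested and viable cells counted by trypan blue staining. Triplicate, at least twice.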

Enterovirus [3] = assay: Inhibition concentration against human rhinovirus 2; type: functional, organism-based
How it was run: (§3)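 Plaque reduction on Vero cell monolayers infected to give about 50-100 plaques per monolayer in virus control; test compound diluted into agar-medium overlay; 96 h at 35 °C, crystal violet staining, plaques counted. […] Triplicate well means, at least two experiments.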

[4] = Selectivity index (RD/EV71) of the compound; type: functional
Coxsackievirus [5] = assay: Inhibition concentration against coxsackie virus A10; type: functional, organism-based; how it was run: as §3
Coxsackievirus [6] = assay: Inhibition concentration against coxsackie virus B6; type: functional, organism-based; how it was run: as §3
Coxsackievirus [7] = assay: Inhibition concentration against coxsackie virus B1; type: functional, organism-based; how it was run: as §3
Enterovirus [8] = assay: Inhibition concentration against echovirus 29; type: functional, organism-based; how it was run: as §3
Coxsackievirus [9] = assay: Inhibition concentration against coxsackie virus B4; type: functional, organism-based; how it was run: as §3
Coxsackievirus [10] = assay: Inhibition concentration against coxsackie virus B5; type: functional, organism-based; how it was run: as §3
[11] = Cytotoxicity against human normal skin fibroblast (W138) cells; type: cell-based; how it was run: as §2
Coxsackievirus [12] = assay: Inhibition concentration against coxsackie virus A16; type: functional, organism-based; how it was run: as §3
[13] = tested on: unidentified influenza virus; assay: Inhibition concentration against influenza A (WSN); type: functional, organism-based
How it was run: (§4)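 Plaque reduction assay on Vero cell monolayers. Virus was added at a dose giving about 50-100 plaques per monolayer in virus controls. Compound was diluted into the agar-medium overlay, tested up to 25 µM. Plates were incubated 96 h at 35 °C, stained with crystal violet, and plaques counted.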

Enterovirus [14] = assay: Inhibition concentration against EV-71 (2231) genotype C; type: functional, organism-based; how it was run: as §3
[15] = Cytotoxicity against human normal skin fibroblast (D551) cells; type: cell-based; how it was run: as §2
Enterovirus [16] = assay: Inhibition concentration against EV-71 (1743) genotype B; type: functional, organism-based; how it was run: as §3
[17] = tested on: unidentified influenza virus; assay: Inhibition concentration against influenza B […]; type: functional, organism-based; how it was run: as §4
[18] = Selectivity index (W138/EV71) of the compound; type: functional
Enterovirus [19] = assay: Inhibition concentration against EV-71 (BrCR) genotype A; type: functional, organism-based; how it was run: as §3
Enterovirus [20] = assay: Inhibition Concentration against enterovirus 68; type: functional, organism-based; how it was run: as §3
[21] = Selectivity index (D551/EV71) of the compound; type: functional
Coxsackievirus [22] = assay: Inhibition concentration against coxsackie virus A24; type: functional, organism-based; how it was run: as §3
Human alphaherpesvirus 2 = assay: Inhibition concentration against herpes simplex virus; type: functional, organism-based; how it was run: as §3
Coxsackievirus [23] = assay: Inhibition concentration against coxsackie virus B2; type: functional, organism-based; how it was run: as §3
Enterovirus [24] = assay: Inhibition concentration against EV-71 (2086) genotype C; type: functional, organism-based; how it was run: as §3
Coxsackievirus [25] = assay: Inhibition concentration against coxsackie virus B3; type: functional, organism-based; how it was run: as §3
Enterovirus [26] = assay: Inhibition concentration against human rhinovirus 14; type: functional, organism-based; how it was run: as §3
Enterovirus [27] = assay: Inhibition concentration against echovirus 9; type: functional, organism-based; how it was run: as §3
Coxsackievirus [28] = assay: Inhibition concentration against coxsackie virus A9; type: functional, organism-based; how it was run: as §3
[29] = selectivity index of the compound; type: functional
[30] = W138 normal skin fibroblast cells
[31] = D551 normal skin fibroblast cells

SMILES: N#Cc1ccc(-c2ccc(OCCCCCN3CCN(c4ccncc4)C3=O)cc2)cc1
- CC50 ([1]; Homo sapiens, RD): > 25 µM
- IC50 (Enterovirus A71): 2.66 µM

SMILES: Cc1ccc(OCCCCCCN2CCN(c3cccnc3)C2=O)cc1
- CC50 ([1]; Homo sapiens, RD): > 25 µM
- IC50 (Enterovirus A71): > 25 µM

SMILES: O=C1N(CCCCCCCOc2ccc(Cl)cc2)CCN1c1cccnc1
- CC50 ([1]; Homo sapiens, RD): > 25 µM
- IC50 (Enterovirus A71): 1.43 µM

SMILES: O=C1N(CCCCCCOc2ccc(Br)cc2)CCN1c1ccccc1
- CC50 ([1]; Homo sapiens, RD): > 25 µM
- IC50 (Enterovirus A71): 10.6 µM

SMILES: O=C1N(CCCCCOc2ccc(-c3cccs3)cc2)CCN1c1ccncc1
- CC50 [2]: > 25 µM
- IC50 (Enterovirus A71): 0.58 µM

SMILES: O=C1N(CCCCCCOc2ccc(C(F)(F)F)cc2)CCN1c1ccncc1
- IC50 (Enterovirus [3]): > 25 µM
- Selectivity index [4]: > 43
- CC50 ([1]; Homo sapiens, RD): > 25 µM
- IC50 (Coxsackievirus [5]): 15.7 µM
- IC50 (Coxsackievirus [6]): > 25 µM
- IC50 (Coxsackievirus [7]): 5.6 µM
- IC50 (Enterovirus [8]): > 25 µM
- IC50 (Coxsackievirus [9]): > 25 µM
- IC50 (Coxsackievirus [10]): > 25 µM
- CC50 [11, 30]: 36 µM
- IC50 (Coxsackievirus [12]): > 25 µM
- IC50 [13]: > 25 µM
- IC50 (Enterovirus [14]): 1.35 µM
- CC50 [15, 31]: 55 µM
- IC50 (Enterovirus [16]): 0.75 µM
- IC50 [17]: > 25 µM
- Selectivity index [18]: 71
- IC50 (Enterovirus [19]): 1.37 µM
- IC50 (Enterovirus [20]): 4.67 µM
- Selectivity index [21]: 108
- IC50 (Coxsackievirus [22]): 0.47 µM
- IC50 (Human alphaherpesvirus 2): > 25 µM
- IC50 (Coxsackievirus [23]): > 25 µM
- IC50 (Enterovirus [24]): 0.51 µM
- IC50 (Coxsackievirus [25]): > 25 µM
- IC50 (Enterovirus [26]): > 12.5 µM
- IC50 (Enterovirus A71): 0.58 µM
- IC50 (Enterovirus [27]): 2.61 µM
- IC50 (Coxsackievirus [28]): 1.44 µM

SMILES: O=C1N(CCCCCCOc2ccc(Cl)cc2)CCN1c1ccncc1
- CC50 ([1]; Homo sapiens, RD): > 25 µM
- IC50 (Enterovirus A71): 1.5 µM

SMILES: O=C1N(CCCCCCOc2ccc(C(F)(F)F)cc2)CCN1c1ccnc(Cl)c1
- CC50 ([1]; Homo sapiens, RD): > 25 µM
- IC50 (Enterovirus A71): > 25 µM

SMILES: O=C1N(CCCCCOc2ccc(Cl)cc2)CCN1c1ccncc1
- CC50 [2]: > 25 µM
- IC50 (Enterovirus A71): 1.35 µM

SMILES: O=C1N(CCCCCCOc2ccc(Cl)cc2)CCN1c1cccnc1
- CC50 ([1]; Homo sapiens, RD): > 25 µM
- IC50 (Enterovirus A71): 2.52 µM

SMILES: O=C1N(CCCCCCOc2ccc(Cl)cc2)CCN1c1ccncn1
- CC50 ([1]; Homo sapiens, RD): > 25 µM
- IC50 (Enterovirus A71): > 25 µM

SMILES: COc1ccc(OCCCCCCN2CCN(c3ccncc3)C2=O)cc1
- CC50 [2]: > 25 µM
- IC50 (Enterovirus A71): 5.43 µM

SMILES: O=C1N(CCCCCCOc2ccc(C(F)(F)F)cc2)CCN1c1cccnc1
- CC50 ([1]; Homo sapiens, RD): > 25 µM
- IC50 (Enterovirus A71): 2.1 µM

SMILES: O=C1N(CCCCCCOc2ccc(Br)cc2)CCN1c1cccnc1
- CC50 ([1]; Homo sapiens, RD): > 25 µM
- IC50 (Enterovirus A71): 2.07 µM

SMILES: O=C1N(CCCCCOc2ccc(C(F)(F)F)cc2)CCN1c1ccncc1
- CC50 ([1]; Homo sapiens, RD): 12.5 µM
- IC50 (Enterovirus A71): 1.35 µM

SMILES: O=C1N(CCCCCCOc2ccc(Cl)cc2)CCN1c1ccccc1
- CC50 ([1]; Homo sapiens, RD): > 25 µM
- IC50 (Enterovirus A71): 10.8 µM

SMILES: O=C1N(CCCCCOc2ccc(-c3ccc(Cl)cc3)cc2)CCN1c1ccncc1
- CC50 [1]: 12.5 µM
- CC50 [11]: 48 µM
- CC50 [15]: 13 µM

SMILES: O=C1N(CCCCCCOc2ccc(C(F)(F)F)cc2)CCN1c1ccccc1
- CC50 ([1]; Homo sapiens, RD): > 25 µM
- IC50 (Enterovirus A71): 12 µM

SMILES: O=C1N(CCCCCOc2ccc(Br)cc2)CCN1c1ccccc1
- CC50 ([1]; Homo sapiens, RD): > 25 µM
- IC50 (Enterovirus A71): 10.7 µM

SMILES: O=C1N(CCCCCCCOc2ccc(Br)cc2)CCN1c1ccncc1
- CC50 ([1]; Homo sapiens, RD): > 25 µM
- IC50 (Enterovirus A71): 0.56 µM

SMILES: O=C1N(CCCCCOc2ccc(-c3ccc([N+](=O)[O-])cc3)cc2)CCN1c1ccncc1
- CC50 ([1]; Homo sapiens, RD): > 25 µM
- CC50 [11, 30]: > 100 µM
- CC50 [15, 31]: > 100 µM
- IC50 (Enterovirus A71): 0.59 µM

SMILES: Cc1ccc(OCCCCCCN2CCN(c3ccncc3)C2=O)cc1
- CC50 ([1]; Homo sapiens, RD): > 25 µM
- IC50 (Enterovirus A71): 6.36 µM

SMILES: O=C1N(CCCCCCOc2ccc(Br)cc2)CCN1c1ccnc(Cl)c1
- CC50 ([1]; Homo sapiens, RD): > 25 µM
- IC50 (Enterovirus A71): > 25 µM

SMILES: O=C1N(CCCCCOc2ccc(C(F)(F)F)cc2)CCN1c1ccncn1
- CC50 ([1]; Homo sapiens, RD): > 25 µM
- IC50 (Enterovirus A71): > 25 µM

SMILES: N#Cc1ccc(OCCCCCCN2CCN(c3ccncc3)C2=O)cc1
- CC50 ([1]; Homo sapiens, RD): 0.39 µM
- IC50 (Enterovirus A71): > 0.39 µM

SMILES: O=C1N(CCCCCCOc2ccc(-c3cccs3)cc2)CCN1c1ccncc1
- Selectivity index [4]: > 83
- CC50 [11, 30]: 60 µM
- CC50 [15, 31]: 46 µM
- Selectivity index [29]: 200
- Selectivity index [21]: 153
- CC50 [2]: > 25 µM
- IC50 (Enterovirus A71): 0.3 µM

From ChEMBL document CHEMBL1135916, “Design, synthesis, and structure-activity relationship of pyridyl imidazolidinones: a novel class of potent and selective human enterovirus 71 inhibitors” (J Med Chem, 2002)
